From PubChem BioAssay
MEP2-GFP yeast: modulators of MEP2-GFP levels in yeast, primary screen, S. cerevisiae, multiplex flow cytometry, MLPCN library. S. cerevisiae MEP2-GFP strain, 3 h; 100% = DMSO control level. GFP response vs DMSO, % at 10 µM. actives 0.51% (n = 330,000);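 active means GFP response versus DMSO above a set limit, roughly screen mean plus 3 SD, cut at about 180% in these data; inconclusive means fewer than 70 cells counted for a yeast strain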;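 further: median GFP fluorescence of the barcode-gated MEP2-GFP cells per well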
CIT2 TOR yeast: modulators of CIT2-GFP expression in yeast, primary screen, S. cerevisiae, GFP fusion, multiplex flow cytometry, MLPCN library. AID 2029, 2009. S. cerevisiae CIT2-GFP strain, 3 h; 100 means same as DMSO wells. actives 0.065% (n = 320,000). GFP response vs DMSO, % at 10 µM;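 active means GFP response relative to DMSO above a set limit, near the screen mean plus 3 SD, cut at about 150% in these data; inconclusive means Fewer than 70 cells measured for a yeast strain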;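 further: ratio of well median GFP fluorescence to mean of DMSO wells on the plate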
AGP1-GFP MLPCN: modulators of AGP1-GFP expression in yeast TOR pathway, primary screen, cell-based, multiplex flow cytometry, S. cerevisiae, MLPCN library | 3 h; GFP as percent of DMSO wells | AID 2066, 2009 | GFP response vs DMSO, % at 10 µM | actives 0.02% (n = 320,000);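 active means GFP response relative to DMSO above a set limit, near screen average plus 3 SD, cut at about 150% in these data; inconclusive means fewer than 70 cells counted for the yeast strain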;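 further: median GFP channel fluorescence of the gated AGP1 strain per well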
LAP4-GFP MLPCN: modulators of LAP4-GFP expression in yeast, primary screen, S. cerevisiae, multiplex flow cytometry, MLPCN library | AID 2023, 2009 | actives 0.34% (n = 320,000) | GFP response vs DMSO, % at 10 µM | 3 h; median GFP as percent of DMSO wells;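 active means GFP response vs DMSO above a set limit, about the screen mean plus 3 SD, cut at about 150% in these data; inconclusive means under 70 cell events counted for the yeast strain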
RPL19A TOR yeast: RPL19A-GFP expression modulators in yeast, primary screen, cell-based, S. cerevisiae, multiplex flow cytometry, MLPCN; S. cerevisiae RPL19A-GFP strain, 3 h; hits give low values; percent response vs DMSO, % at 10 µM; actives 0.3% (n = 330,000); AID 2025, 2009;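 active means percent response vs DMSO below 50%; inconclusive means fewer than 70 events counted for the yeast strain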;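 further: median channel GFP fluorescence of the barcoded RPL19A-GFP strain; ratio of sample median GFP to plate DMSO average so 100% = DMSO; lower means less RPL19A-GFP as with rapamycin TOR inhibition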
T cell modulator: modulators of CD8 T cell-vesicle binding, primary screen, mouse 2C CD8+ T cells, flow cytometry | 2C CD8+ T cell-vesicle binding; hits give low values | response (vesicle binding), % at 7 µM | actives 0.068% (n = 330,000);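 active means response, share of CD8 T cells binding vesicles, and their 90th percentile fluorescence all below set limits, cut at about 80% in these data, passing the limit was not always enough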;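 further: values below 100% mean blocked vesicle binding to the CD8+ T cells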
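Read-out – percent CD8+ FL2 mean versus row control · System – murine 2C transgenic CD8+ T lymphocytes · Times – 1.5 h cell–vesicle binding at 37 °C, then 20 min icy labelling · Control set – naked vesicles low, QL9 vesicles with vehicle high · Detection – cytometric PE anti-B7-1 and Alexa647 anti-CD8 signals after 1% paraformaldehyde fixation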
LAP4 cherry2: LAP4-GFP expression modulators in yeast, confirmation, cell-based, second cherry pick, flow cytometry. S. cerevisiae LAP4-GFP strain, 3 h. AID 2621, 2010. shares compounds with LAP4-GFP MLPCN. actives 20% (n = 590). GFP response vs DMSO, % at 10 µM;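 active means GFP signal as percent of the solvent control above about 150%, meaning raised reporter expression, limit read from the data; inconclusive means fewer than 70 cells counted in the well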;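 further: ratio of well median GFP fluorescence to plate DMSO mean so 100% = DMSO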
MEP2 cherry2: modulators of MEP2-GFP levels in yeast, confirmation, S. cerevisiae, flow cytometry GFP, second cherry picks; GFP response vs DMSO, % at 10 µM; shares compounds with LAP4-GFP MLPCN; actives 10% (n = 590); S. cerevisiae MEP2-GFP strain, 3 h;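 active means GFP signal above 150% of the solvent control wells, that is a rise of more than half; inconclusive means fewer than 70 yeast cells counted in the well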;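 further: median channel GFP fluorescence of all gated yeast cells per well; ratio of median GFP to plate DMSO average so 100% = DMSO level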
RPL19A GFP CP2: RPL19A-GFP modulators in TOR pathway yeast, confirmation, cell-based, S. cerevisiae, flow cytometry, second cherry pick; actives 3% (n = 590); AID 2623, 2010; shares compounds with LAP4-GFP MLPCN; GFP response vs DMSO, % at 10 µM; S. cerevisiae RPL19A-GFP strain, 3 h; hits give low values; 100% means same as DMSO wells;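 active means under 65% GFP response relative to DMSO; inconclusive means yeast strain with under 70 measured events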;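 further: median GFP channel fluorescence per well over the all cells gate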
CIT2-GFP pick2: modulators of CIT2-GFP expression in yeast, confirmation, flow cytometry, second cherry pick, single plex. S. cerevisiae CIT2-GFP strain, 3 h; DMSO control wells read 100%. actives 8% (n = 590). GFP response vs DMSO, % at 10 µM. shares compounds with LAP4-GFP MLPCN;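 active means GFP response vs DMSO above about 150%, limit read from the data; inconclusive means fewer than 70 events counted for a yeast strain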;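 further: median green fluorescence per well over all gated yeast cells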
AGP1-GFP pick2: AGP1-GFP expression modulators, hit retest, confirmation, cell-based, flow cytometry, S. cerevisiae, cherry pick set 2. shares compounds with LAP4-GFP MLPCN. S. cerevisiae AGP1-GFP strain, 3 h. percent response vs DMSO, % at 10 µM. 590 tested, under 10 active;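 active means over 150 percent of DMSO response; inconclusive means yeast strain measured with under 70 events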;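 further: median GFP channel fluorescence over all cells without mother daughter split; sample median GFP divided by mean DMSO control so 100% equals DMSO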
s288c autofluor: compound autofluorescence in yeast s288c, dose response, artefact control for yeast TOR pathway GFP screen, s288c strain | shares compounds with LAP4-GFP MLPCN | S. cerevisiae s288c, 520 nm autofluorescence, flow cytometry, 3 h; hits give high values; zero means same as solvent-only cells | fluorescence change (kMESF span) at 33 µM | 610 tested, under 10 active;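 active means fluorescence span over the dose series, or activity score, above about 33, limit read from the data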
Yeast autofl DR: autofluorescence of compounds in yeast s288c, dose response, artefact control for yeast TOR pathway GFP screen, primary hits, KU SAR, s288c parental; shares compounds with LAP4-GFP MLPCN; S. cerevisiae s288c parental, compound autofluorescence, flow cytometry, 3 h; fluorescence change (span) at 33 µM; 110 tested, under 10 active; AID 488829, 2010;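 active means fluorescence change span, or the activity score built from it, above 25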
TORC1 bypass gr: wild-type yeast growth inhibition sparing TORC1 bypass cells, mechanism study for yeast TOR pathway GFP screen, BY4741 wild type, TORC1 bypass strain. 120 tested, under 10 active. shares compounds with LAP4-GFP MLPCN. S. cerevisiae BY4741 spot growth rating, 48-72 h; hits give low values. AID 504456, 2011. growth rating (0-3) at 30 µM;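 active means growth rating at most 1 for wild type yeast while the TORC1 bypass strain still grows fully, rated 3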
Numbers without * were called inactive; ? = inconclusive; / = no result given. An excerpt weighted towards active compounds, which were near 0.96% of everything screened.

SMILES	MEP2-GFP yeast	CIT2 TOR yeast	AGP1-GFP MLPCN	LAP4-GFP MLPCN	RPL19A TOR yeast	T cell modulator	LAP4 cherry2	MEP2 cherry2	RPL19A GFP CP2	CIT2-GFP pick2	AGP1-GFP pick2	s288c autofluor	others
CCOCCn1c(=O)c2c(nc3n2CC(C)CN3CCc2ccccc2)n(C)c1=O (configuration not stated)	98.5	97.8	104.4	99.8	97.1	535.1	/	/	/	/	/	/
O=C(NCC(=O)N(c1cccc(F)c1)C(C(=O)NC1CCCC1)c1ccncc1)c1cccs1 (configuration not stated)	99.0	100.5	96.5	94.1	104.8	319.6	/	/	/	/	/	/
COc1ccccc1C(=O)Nc1ccc(Br)c2cccnc12	102.9	106.2	100.1	86.6	103.3	116.9	/	/	/	/	/	/
COc1ccc(C2=NOC(Cn3nc(C(=O)NCC4CC4)cc3-c3ccccc3)C2)cc1 (configuration not stated)	100.0	94.8	99.7	99.4	97.4	308.0	/	/	/	/	/	/
CCn1c(=O)c(C(=O)Nc2nc3ccccc3[nH]2)c(O)c2ccccc21	125.7	84.5	39.8	176.3*	66.9	249.0	/	/	/	/	/	4.44
CCCCOc1ccc(C(=O)NNC(=S)NC(=O)CC)cc1	117.4	76.8	95.5	299.3*	89.1	276.7	330.7*	155.5*	104.7	166.9*	108.2	1.41
N#C/C(=C\c1ccccn1)c1nc2ccccc2s1	752.5*	/	166.2*	634.2*	165.7	431.4	/	/	/	/	/	32.9*
COc1ccc(C(c2c(N)[nH]c(=S)[nH]c2=O)c2c(N)[nH]c(=S)[nH]c2=O)cc1	96.6	93.7	95.7	105.5	93.1	325.2	/	/	/	/	/	/
CCOc1ccc(N/C(SC)=C(/C#N)C(N)=O)cc1	105.1	103.1	108.3	106.2	105.8	332.7	/	/	/	/	/	/
COc1ccc(S(=O)(=O)N2CCCC2CNC(=O)C(=O)NCc2ccco2)cc1 (configuration not stated)	92.3	100.2	100.1	112.5	93.3	201.2	/	/	/	/	/	/
COc1ccccc1C(=O)NNC(=S)NC(=O)c1ccco1	123.1	88.6	102.2	268.0*	88.5	248.4	334.7*	179.9*	110.0	137.7	116.6	3.84
CC(=O)c1cc(C(=O)N2CCCC(C(=O)c3ccc(Cl)cc3)C2)cs1 (configuration not stated)	102.2	94.0	95.2	100.3	95.0	452.7	/	/	/	/	/	/
CNc1nc(N)cc(Nc2cccc(Cl)c2)n1	/	/	/	/	/	/	/	/	/	/	/	/	TORC1 bypass gr=3
CCOc1cc(C2C3=C(CCCC3=O)N(CC(=O)O)C3=C2C(=O)CCC3)ccc1OC	88.2	88.4	85.9	77.8	93.8	523.8	/	/	/	/	/	/
O=[N+]([O-])c1cc(CN2CCN(c3ccccc3)CC2)c(O)c2ncccc12	99.0	/	75.3	152.9*	77.5	394.0	/	/	/	/	/	1.11
C#CCOCCOCCOCCNc1nc(N2CCN(C(=O)CCCCCCCCCCNC(=O)[C@H](CCCCN)n3cc(C[C@@H](C)CC)nn3)CC2)nc(N2CCN(C(=O)CCCCCCCCCCNC(=O)[C@@H]([C@H](C)O)n3cc(C)nn3)CC2)n1	101.0	93.6	98.0	148.6	74.5	653.5	/	/	/	/	/	/
O=C1C2C3C=CC(CO)(O3)C2C(=O)N1c1ccc(-c2ccccc2)cc1 (configuration not stated)	83.9	61.4	76.8	262.6*	72.6	383.7	/	/	/	/	/	0.71
CC(C)(C)C(=O)NC(=S)NNC(=O)c1ccc(-c2ccccc2)cc1	125.9	93.7	88.1	246.4*	88.6	51.5	/	/	/	/	/	1.43	Yeast autofl DR=0.73;TORC1 bypass gr=3
CC(C)(C)C1CCc2sc(-c3nnc(CCl)o3)cc2C1 (configuration not stated)	94.0	102.4	64.0	60.0	61.7	160.2	114.2	111.8	99.3	119.6	88.2	/
O=[N+]([O-])c1ccc(S(=O)(=O)c2cccc(C(F)(F)F)c2)nc1	101.6	/	/	/	70.1	113.0	/	/	/	/	/	0.81	Yeast autofl DR=0.73;TORC1 bypass gr=3
O=C(OCC(=O)N1CCN(C(=O)c2ccco2)CC1)c1ccccc1O	107.4	96.4	94.5	/	95.5	200.5	/	/	/	/	/	/
Cc1cc(C)c(C(=O)N2CCCC(Nc3ccc(F)cc3)C2)o1 (configuration not stated)	85.1	74.0	58.9	200.9*	67.0	390.7	95.2	96.1	102.1	107.1	98.5	/
